Assay results reported in ChEMBL document CHEMBL1649159, “A redox basis for metronidazole resistance in Helicobacter pylori” (Antimicrob Agents Chemother, 2009).
In brackets after ≈: the same amount, converted by molar mass.

Assays:
[1] = Drug activation in metronidazole-susceptible Helicobacter pylori HER 126 V1 lysate
[2] = Drug activation in metronidazole-resistant Helicobacter pylori RIG 117 J56 lysate
[3] = Drug activation in metronidazole-resistant Helicobacter pylori CAS 015 J56 lysate harboring rdxA L132stop and frxA L39stop mutant genes; assay type: organism-based
[4] = Drug activation in metronidazole-susceptible Helicobacter pylori CAS 015 J0 lysate
[5] = Drug activation in metronidazole-resistant Helicobacter pylori 10593a/2 lysate
[6] = Drug activation in metronidazole-susceptible Helicobacter pylori RIG 117 J0 lysate
[7] = Drug activation in metronidazole-susceptible Helicobacter pylori 10593/2 lysate
[8] = Drug activation in metronidazole-resistant Helicobacter pylori HER 126 V4 lysate
Helicobacter pylori [9] = assay: Prodrug activation in Helicobacter pylori 10593a/2 lysate harboring rdxA C177stop mutant gene assessed as compound reduction under oxygenated microaerobic condition per mg of protein
Method in brief: (§1)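 Lysates of H. pylori strains grown at 37°C, either aerobically (5% CO2 in air) or microaerobically (5% CO2, 5% O2, 90% N2), with Mtr and NADH as substrates for reduction activity. Some lysate samples were argon-treated to displace oxygen. Protein content was measured by bicinchoninic acid microtiter assay.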

Helicobacter pylori [10] = assay: Antimicrobial activity against Helicobacter pylori RIG 117 J0 by Etest; assay type: functional
Method in brief: (§2)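 Etest MIC determination, repeated in triplicate. Strains were grown at 37°C, either aerobically (5% CO2 in air) or microaerobically (5% CO2, 5% O2, 90% N2). Strains were classed as susceptible or resistant using a resistance threshold of 8 µg ml–1, following clinical practice.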

Helicobacter pylori [11] = assay: Prodrug activation in Helicobacter pylori 10593/2 lysate assessed as compound reduction under oxygenated microaerobic condition per mg of protein; method in brief: as §1
Helicobacter pylori [12] = assay: Prodrug activation in Helicobacter pylori CAS 015 J0 lysate assessed as compound reduction under argonized aerobic condition per mg of protein
Method in brief: (§3)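 Metronidazole reduction was measured in lysate suspensions with Mtr and NADH as substrates. Cells were grown at 37°C either aerobically (5% CO2 in air) or microaerobically (5% CO2, 5% O2, 90% N2). Lysate samples were either argon-treated to displace oxygen or left untreated. Rates were expressed per mg protein, with protein determined by the bicinchoninic acid method.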

Helicobacter pylori [13] = assay: Antimicrobial activity against compound-resistant Helicobacter pylori HER 126 V4 by Etest; assay type: functional
Method in brief: (§4)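 Metronidazole susceptibility by Etest, repeated in triplicate, on clinical matched-pair isolates collected after failed metronidazole treatment. Strains were grown at 37°C either microaerobically (5% CO2, 5% O2, 90% N2) or aerobically (5% CO2 in air). Isolates were called resistant above a threshold of 8 µg ml–1.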

Helicobacter pylori [14] = assay: Antimicrobial activity against Helicobacter pylori HER 126 V1 by Etest; assay type: functional; method in brief: as §4
Helicobacter pylori [15] = assay: Prodrug activation in Helicobacter pylori 10593/2 lysate assessed as compound reduction under oxygenated aerobic condition per mg of protein; method in brief: as §1
Helicobacter pylori [16] = assay: Prodrug activation in Helicobacter pylori HER 126 V1 lysate assessed as compound reduction under oxygenated microaerobic condition per mg of protein; settings: in vivo; method in brief: as §3
Helicobacter pylori [17] = assay: Antimicrobial activity against compound-resistant Helicobacter pylori 10593a/2 harboring rdxA C177stop mutant gene by Etest; assay type: functional; method in brief: as §4
Helicobacter pylori [18] = assay: Prodrug activation in Helicobacter pylori HER 126 V1 lysate assessed as compound reduction under oxygenated aerobic condition per mg of protein; settings: in vivo; method in brief: as §3
Helicobacter pylori [19] = assay: Prodrug activation in compound-resistant Helicobacter pylori CAS 015 J56 lysate harboring rdxA L132stop and frxA L39stop mutant genes assessed as compound reduction under oxygenated microaerobic condition per mg of protein; method in brief: as §1
Helicobacter pylori [20] = assay: Prodrug activation in Helicobacter pylori CAS 015 J0 lysate assessed as compound reduction under argonized microaerobic condition per mg of protein; method in brief: as §3
Helicobacter pylori [21] = assay: Antimicrobial activity against compound-resistant Helicobacter pylori CAS 015 J56 harboring rdxA L132stop and frxA L39stop mutant genes by Etest; assay type: functional; method in brief: as §4
Helicobacter pylori [22] = assay: Prodrug activation in Helicobacter pylori CAS 015 J0 lysate assessed as compound reduction under oxygenated microaerobic condition per mg of protein; method in brief: as §1
Helicobacter pylori [23] = assay: Prodrug activation in compound-resistant Helicobacter pylori HER 126 V4 lysate assessed as compound reduction under oxygenated microaerobic condition per mg of protein; settings: in vivo; method in brief: as §1
Helicobacter pylori [24] = assay: Prodrug activation in Helicobacter pylori 10593/2 lysate assessed as compound reduction under argonized microaerobic condition per mg of protein; method in brief: as §3
Helicobacter pylori [25] = assay: Antimicrobial activity against Helicobacter pylori CAS 015 J0 by Etest; assay type: functional; method in brief: as §2
Helicobacter pylori [26] = assay: Prodrug activation in compound-resistant Helicobacter pylori 10593a/2 lysate harboring rdxA C177stop mutant gene assessed as compound reduction under argonized microaerobic condition per mg of protein; method in brief: as §1
Helicobacter pylori [27] = assay: Prodrug activation in compound-resistant Helicobacter pylori HER 126 V4 lysate assessed as compound reduction under argonized microaerobic condition per mg of protein; method in brief: as §1
Helicobacter pylori [28] = assay: Prodrug activation in Helicobacter pylori RIG 117 J0 lysate assessed as compound reduction under oxygenated aerobic condition per mg of protein; settings: in vivo; method in brief: as §3
Helicobacter pylori [29] = assay: Prodrug activation in compound-resistant Helicobacter pylori CAS 015 J56 lysate harboring rdxA L132stop and frxA L39stop mutant genes assessed as compound reduction under oxygenated aerobic condition per mg of protein; method in brief: as §1
Helicobacter pylori [30] = assay: Prodrug activation in Helicobacter pylori RIG 117 J0 lysate assessed as compound reduction under oxygenated microaerobic condition per mg of protein; method in brief: as §1
Helicobacter pylori [31] = assay: Prodrug activation in Helicobacter pylori HER 126 V1 lysate assessed as compound reduction under argonized microaerobic condition per mg of protein; method in brief: as §1
Helicobacter pylori [32] = assay: Antimicrobial activity against compound-resistant Helicobacter pylori RIG 117 J56 harboring rdxA R16C and frxA A40stop mutant genes by Etest; assay type: functional; method in brief: as §4
Helicobacter pylori [33] = assay: Prodrug activation in compound-resistant Helicobacter pylori 10593a/2 lysate harboring rdxA C177stop mutant gene assessed as compound reduction under oxygenated aerobic condition per mg of protein; method in brief: as §1
Helicobacter pylori [34] = assay: Prodrug activation in Helicobacter pylori CAS 015 J0 lysate assessed as compound reduction under oxygenated aerobic condition per mg of protein; method in brief: as §1
Helicobacter pylori [35] = assay: Antimicrobial activity against Helicobacter pylori 10593/2 by Etest; assay type: functional; method in brief: as §4
Helicobacter pylori [36] = assay: Prodrug activation in Helicobacter pylori HER 126 V1 lysate assessed as compound reduction under argonized aerobic condition per mg of protein; method in brief: as §3
Helicobacter pylori [37] = assay: Prodrug activation in Helicobacter pylori RIG 117 J0 lysate assessed as compound reduction under argonized microaerobic condition per mg of protein; method in brief: as §3
Helicobacter pylori [38] = assay: Prodrug activation in Helicobacter pylori RIG 117 J0 lysate assessed as compound reduction under argonized aerobic condition per mg of protein; settings: in vivo; method in brief: as §3
Helicobacter pylori [39] = assay: Prodrug activation in compound-resistant Helicobacter pylori RIG 117 J56 lysate harboring rdxA R16C and frxA A40stop mutant genes assessed as compound reduction under oxygenated microaerobic condition per mg of protein; assay type: organism-based; settings: in vivo; method in brief: as §1
Helicobacter pylori [40] = assay: Prodrug activation in Helicobacter pylori 10593/2 lysate assessed as compound reduction under argonized aerobic condition per mg of protein; method in brief: as §3

Cc1cc2nc3c(=O)[nH]c(=O)nc-3n(C[C@H](O)[C@H](O)[C@H](O)COP(=O)(O)OP(=O)(O)OC[C@H]3O[C@@H](n4cnc5c(N)ncnc54)[C@H](O)[C@@H]3O)c2cc1C [FLAVIN ADENIN DINUCLEOTIDE]
Km [1]: 6 µM | Km [2]: 11 µM | Km [3]: 24 µM | Km [4]: 2.4 µM | Km [5]: 5 µM | Km [6]: 95 µM | Km [7]: 2.1 µM | Km [8]: 17 µM

Cc1ncc([N+](=O)[O-])n1CCO [METRONIDAZOLE]
Activity (Helicobacter pylori [9]): 9 nmol/min | MIC (Helicobacter pylori [10]): 4 µg/mL (≈ 23.4 µM) | Activity (Helicobacter pylori [11]): 14 nmol/min | Activity (Helicobacter pylori [12]): 31 nmol/min | MIC (Helicobacter pylori [13]): 64 µg/mL (≈ 374 µM) | MIC (Helicobacter pylori [14]): 2 µg/mL (≈ 11.7 µM) | Activity (Helicobacter pylori [15]): 16 nmol/min | Activity (Helicobacter pylori [16]): 18 nmol/min | MIC (Helicobacter pylori [17]): 64 µg/mL (≈ 374 µM) | Activity (Helicobacter pylori [18]): 22 nmol/min | Activity (Helicobacter pylori [19]): 9 nmol/min | Activity (Helicobacter pylori [20]): 29 nmol/min | MIC (Helicobacter pylori [21]): 32 µg/mL (≈ 187 µM) | Activity (Helicobacter pylori [22]): 15 nmol/min | Activity (Helicobacter pylori [23]): 10 nmol/min | Activity (Helicobacter pylori [24]): 32 nmol/min | MIC (Helicobacter pylori [25]): 4 µg/mL (≈ 23.4 µM) | Activity (Helicobacter pylori [26]): 13 nmol/min | Activity (Helicobacter pylori [27]): 11 nmol/min | Activity (Helicobacter pylori [28]): 27 nmol/min | Activity (Helicobacter pylori [29]): 13 nmol/min | Activity (Helicobacter pylori [30]): 19 nmol/min | Activity (Helicobacter pylori [31]): 20 nmol/min | MIC (Helicobacter pylori [32]): 32 µg/mL (≈ 187 µM) | Activity (Helicobacter pylori [33]): 10 nmol/min | Activity (Helicobacter pylori [34]): 18 nmol/min | MIC (Helicobacter pylori [35]): 2 µg/mL (≈ 11.7 µM) | Activity (Helicobacter pylori [36]): 25 nmol/min | Activity (Helicobacter pylori [37]): 32 nmol/min | Activity (Helicobacter pylori [38]): 33 nmol/min | Activity (Helicobacter pylori [39]): 13 nmol/min | Activity (Helicobacter pylori [40]): 36 nmol/min

NC(=O)N/N=C/c1ccc([N+](=O)[O-])o1 [NITROFURAZONE]
Km [1]: 13.1 µM | Km [2]: 8.5 µM | Km [3]: 3.3 µM | Km [4]: 8.8 µM | Km [5]: 6 µM | Km [6]: 8.1 µM | Km [7]: 2.8 µM | Km [8]: 6.8 µM
